In ChEMBL document CHEMBL1146370 (Bioorg Med Chem, 2007):
pIC50, pKi: −log10 of the molar value.

Molecular target: Vasopressin V1a receptor (Homo sapiens, UniProt P37288)
Assay: Binding affinity for human cloned vasopressin V1a receptor expressed in CHO cells
Format: cell-based
Conditions: not given
Outline: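 Whole-cell competition binding on CHO cells stably expressing human V1a, grown in alpha-MEM with 10% FBS and 250 ug/ml G418. Cells were plated at least 2 days ahead and incubated 30 min at 37 °C in HEPES/BSA/DMEM buffer (pH 7.0) with 1 nM [3H]AVP and 5 test concentrations (usually 0.1–1000 nM), in triplicate. Nonspecific binding was set with 100 nM AVP. Bound radioactivity was SDS-lysed and scintillation-counted. Curve-fit IC50 was converted to Ki with a 0.61 factor.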

Chain of Vasopressin V1a receptor (P37288 whole entry): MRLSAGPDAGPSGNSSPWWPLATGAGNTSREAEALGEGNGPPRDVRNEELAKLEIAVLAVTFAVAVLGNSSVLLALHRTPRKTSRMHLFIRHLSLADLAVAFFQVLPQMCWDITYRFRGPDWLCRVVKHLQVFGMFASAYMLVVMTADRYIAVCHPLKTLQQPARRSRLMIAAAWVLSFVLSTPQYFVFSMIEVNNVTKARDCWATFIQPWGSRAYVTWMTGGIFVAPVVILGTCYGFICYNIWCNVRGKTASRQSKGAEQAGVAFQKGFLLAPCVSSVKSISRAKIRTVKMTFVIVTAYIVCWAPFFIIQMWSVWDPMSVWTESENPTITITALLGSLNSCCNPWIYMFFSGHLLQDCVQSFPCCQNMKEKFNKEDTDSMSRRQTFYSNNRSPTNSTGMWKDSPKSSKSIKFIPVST

SMILES | pKi | pIC50
O=C(CC[C@@H](C(=O)NCc1cccc(C(F)(F)F)c1)N1C(=O)[C@@H](N2C(=O)OC[C@@H]2c2ccccc2)[C@H]1/C=C/c1ccccc1)NCCN1CCCCC1 | 8.05 | 
CC(C)(C)C(=O)C(C(=O)OCc1ccccc1)N1C(=O)[C@@H](N2C(=O)OC[C@@H]2c2ccccc2)[C@H]1C=O (stereo not given in full) |  | < 4.70
CC1(C(C(=O)OCc2ccccc2)N2C(=O)C(NC(=O)Nc3ccccc3)[C@H]2/C=C/c2ccccc2)OCCO1 (stereo not given in full) |  | < 5.30
CC(C)C[C@@H](C(=O)NCc1ccccc1)N1C(=O)[C@@H](N2C(=O)OC[C@@H]2c2ccccc2)[C@H]1/C=C/c1ccccc1 |  | 6.89
CC1(C(C(=O)OCc2ccccc2)N2C(=O)C(N)[C@H]2/C=C/c2ccccc2)OCCO1 (stereo not given in full) |  | < 4.70
CC(C)(C)C(=O)C(C(=O)OCc1ccccc1)N1C(=O)[C@@H](N2C(=O)OC[C@@H]2c2ccccc2)[C@H]1/C=C/c1ccco1 (stereo not given in full) |  | 8.70
O=C(OCc1ccccc1)C(C(=O)c1ccccc1)N1C(=O)[C@@H](N2C(=O)OC[C@@H]2c2ccccc2)[C@H]1/C=C/c1ccccc1 (stereo not given in full) |  | 7.00
CC1(C(C(=O)OCc2ccccc2)N2C(=O)[C@@H](N3C(=O)c4ccccc4C3=O)[C@H]2/C=C/c2ccccc2)OCCO1 (stereo not given in full) |  | 4.21
CC(C)(C)C(=O)[C@@H](C(=O)N1CCC(CCN2CCCCC2)CC1)N1C(=O)[C@@H](N2C(=O)OCC2c2ccccc2)C1/C=C/c1ccccc1 (single isomer, unassigned) |  | 7.07
CCCN1CCN(C(=O)CC[C@@H](C(=O)NCc2cccc(C(F)(F)F)c2)N2C(=O)[C@@H](N3C(=O)OC[C@@H]3c3ccccc3)[C@H]2/C=C/c2ccccc2)CC1 | 8.92 | 
CC1(C(C(=O)OCc2ccccc2)N2C(=O)C(C)(C)[C@H]2/C=C/c2ccccc2)OCCO1 (stereo not given in full) |  | < 4.70
CC1(C(C(=O)OCc2ccccc2)N2C(=O)[C@@H](N3C(=O)OC[C@@H]3c3ccccc3)[C@H]2/C=C/c2ccccc2)OCCO1 (stereo not given in full) |  | 7.35
CC(=O)NC1C(=O)N(C(C(=O)OCc2ccccc2)C2(C)OCCO2)[C@@H]1/C=C/c1ccccc1 (stereo not given in full) |  | < 4.70
O=C(CN1C(=O)[C@@H](N2C(=O)OC[C@@H]2c2ccccc2)[C@H]1/C=C/c1ccccc1)OCc1ccccc1 |  | 6.40
CC1(C(C(=O)OCC[Si](C)(C)C)N2C(=O)[C@@H](N3C(=O)OC[C@@H]3c3ccccc3)[C@H]2/C=C/c2ccccc2)OCCO1 (stereo not given in full) |  | 6.39
CC1(C(C(=O)O)N2C(=O)[C@@H](N3C(=O)OC[C@@H]3c3ccccc3)[C@H]2/C=C/c2ccccc2)OCCO1 (stereo not given in full) |  | < 5.30
CC(C)(C)C(=O)C(C(=O)OCc1ccccc1)N1C(=O)[C@@H](N2C(=O)OC[C@@H]2c2ccccc2)[C@H]1CCc1ccccc1 (stereo not given in full) |  | < 6.30
CN(C)CCCNC(=O)[C@H](CC(=O)NCc1cccc(C(F)(F)F)c1)N1C(=O)[C@@H](N2C(=O)OC[C@@H]2c2ccccc2)[C@H]1/C=C/c1ccccc1 | < 6.22 | 
CC(C)C[C@@H](C(=O)NCc1ccc(Cl)cc1)N1C(=O)[C@@H](N2C(=O)OC[C@@H]2c2ccccc2)[C@H]1/C=C/c1ccccc1 |  | 6.58
O=C(NCc1cccc(C(F)(F)F)c1)[C@H](CCC(=O)N1CCN(CCc2ccccc2)CC1)N1C(=O)[C@@H](N2C(=O)OC[C@@H]2c2ccccc2)[C@H]1/C=C/c1ccccc1 | 8.93 | 
CC(C)C[C@@H](C(=O)NCc1ccccc1Cl)N1C(=O)[C@@H](N2C(=O)OC[C@@H]2c2ccccc2)[C@H]1/C=C/c1ccccc1 |  | 6.00
CN(C)CCNC(=O)[C@H](CC(=O)NCc1cccc(C(F)(F)F)c1)N1C(=O)[C@@H](N2C(=O)OC[C@@H]2c2ccccc2)[C@H]1/C=C/c1ccccc1 | < 6.22 | 
O=C(C[C@@H](C(=O)N1CCN(CCc2ccccc2)CC1)N1C(=O)[C@@H](N2C(=O)OC[C@@H]2c2ccccc2)[C@H]1/C=C/c1ccccc1)NCc1cccc(C(F)(F)F)c1 | 5.21 | 

Other lines, results leading:

pKi | pIC50 | SMILES
7.52 |  | O=C(NCc1cccc(C(F)(F)F)c1)[C@@H](CCC(=O)N1CCC(N2CCCCC2)CC1)N1C(=O)[C@@H](N2C(=O)OC[C@@H]2c2ccccc2)[C@H]1/C=C/c1ccccc1
> 7.52 |  | O=C(NCc1ccc(F)c(C(F)(F)F)c1)[C@H](CCC(=O)N1CCN(C2CCCCC2)CC1)N1C(=O)[C@@H](N2C(=O)OC[C@@H]2c2ccccc2)[C@H]1/C=C/c1ccccc1
6.75 |  | C[C@@H](NC(=O)[C@H](CC(=O)N1CCC(CCN2CCCCC2)CC1)N1C(=O)[C@@H](N2C(=O)OC[C@@H]2c2ccccc2)[C@H]1/C=C/c1ccccc1)c1ccccc1
8.90 |  | C[C@@H](NC(=O)[C@@H](CC(=O)N1CCC(N2CCCCC2)CC1)N1C(=O)[C@@H](N2C(=O)OC[C@@H]2c2ccccc2)[C@H]1/C=C/c1ccccc1)c1cccc(C(F)(F)F)c1 [SRX246]
< 8.22 |  | C[C@@H](NC(=O)[C@H](CC(=O)N1CCC(N2CCCCC2)CC1)N1C(=O)[C@@H](N2C(=O)OC[C@@H]2c2ccccc2)[C@H]1/C=C/c1ccccc1)c1cccc(C(F)(F)F)c1
> 7.22 |  | O=C(NCc1cccc(C(F)(F)F)c1)[C@H](CC(=O)N1CCN(CCN2CCCC2)CC1)N1C(=O)[C@@H](N2C(=O)OC[C@@H]2c2ccccc2)[C@H]1/C=C/c1ccccc1
7.56 |  | O=C(NCc1cccc(C(F)(F)F)c1)[C@@H](CC(=O)N1CCN(N2CCCC2)CC1)N1C(=O)[C@@H](N2C(=O)OC[C@@H]2c2ccccc2)[C@H]1/C=C/c1ccccc1
9.57 |  | O=C(NCc1cccc(C(F)(F)F)c1)[C@H](CCC(=O)N1CCN(C2CCCCC2)CC1)N1C(=O)[C@@H](N2C(=O)OC[C@@H]2c2ccccc2)[C@H]1/C=C/c1ccccc1
8.06 |  | C[C@H](NC(=O)[C@H](CC(=O)N1CCC(CCN2CCCCC2)CC1)N1C(=O)[C@@H](N2C(=O)OC[C@@H]2c2ccccc2)[C@H]1/C=C/c1ccccc1)c1ccccc1
7.64 |  | O=C(NCc1cccc(C(F)(F)F)c1)[C@H](CC(=O)N1CCC(CCN2CCCCC2)CC1)N1C(=O)[C@@H](N2C(=O)OC[C@@H]2c2ccccc2)[C@H]1/C=C/c1ccccc1
> 7.22 |  | O=C(NCc1cccc(C(F)(F)F)c1)[C@H](CC(=O)N1CCN(C2CCCC2)CC1)N1C(=O)[C@@H](N2C(=O)OC[C@@H]2c2ccccc2)[C@H]1/C=C/c1ccccc1
< 7.92 |  | O=C(NCc1cccc(C(F)(F)F)c1)[C@@H](CCC(=O)N1CCN(CC2CCCCC2)CC1)N1C(=O)[C@@H](N2C(=O)OC[C@@H]2c2ccccc2)[C@H]1/C=C/c1ccccc1
8.71 |  | O=C(NCc1cccc(C(F)(F)F)c1)[C@H](CCC(=O)N1CCC(CN2CCCCC2)CC1)N1C(=O)[C@@H](N2C(=O)OC[C@@H]2c2ccccc2)[C@H]1/C=C/c1ccccc1
 | 7.27 | CC(C)C[C@@H](C(=O)N1CCC(N2CCCCC2)CC1)N1C(=O)[C@@H](N2C(=O)OC[C@@H]2c2ccccc2)[C@H]1/C=C/c1ccccc1
7.52 |  | O=C(NCc1cccc(C(F)(F)F)c1)[C@H](CC(=O)N1CCN(C2CCCCC2)CC1)N1C(=O)[C@@H](N2C(=O)OC[C@@H]2c2ccccc2)[C@H]1/C=C/c1ccccc1

Test system: not listed separately
Assay: Drug level in dog brain at 10 mg/kg, po after 4 hrs
Format: ADME, organism-based, Canis lupus familiaris
Design: dose 10 mg/kg, route oral
Conditions: read-out: Drug uptake
Outline: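 A single dog received an oral dose of 10 mg/kg in 10% DMSO/90% PEG300. Brain regions (cortex, brain stem, cerebellum, hypothalamus, hippocampus) and blood were frozen and stored at −70 °C. Samples were homogenized in pH 9.4 buffer, extracted with ethyl acetate with an extraction reference added, reconstituted in acetonitrile, and quantified by ESI LC/MS/MS against spiked control brain standards.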

concentration at 4 h [nM] | SMILES
100 | CC(C)C[C@@H](C(=O)N1CCC(CCN2CCCCC2)CC1)N1C(=O)[C@@H](N2C(=O)OC[C@@H]2c2ccccc2)[C@H]1/C=C/c1ccccc1

Test system: not listed separately
Assay: Cmax in Sprague-Dawley rat plasma at 20 mg/kg, po
Format: ADME, organism-based
Design: dose 20 mg/kg, route oral
Conditions: not given
Outline: (§1)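 Sprague-Dawley rats were gavaged with 20 mg/kg in 23% hydroxypropyl-beta-cyclodextrin with 0.68% lactic acid; the screen co-dosed three compounds per animal. Blood was taken by cardiac puncture under CO2 anesthesia into sodium heparin at 0.25, 0.5, 1, 2, 4, 8, 12 and 24 h, from 3 rats per time point. Plasma was separated within 1 h. Plasma and brain levels were measured by LC/MS.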

Cmax [ng/mL] | SMILES
100 | C[C@@H](NC(=O)[C@@H](CC(=O)N1CCC(N2CCCCC2)CC1)N1C(=O)[C@@H](N2C(=O)OC[C@@H]2c2ccccc2)[C@H]1/C=C/c1ccccc1)c1ccccc1
160 | CN(Cc1cccc(C(F)(F)F)c1)C(=O)[C@@H](CC(=O)N1CCC(N2CCCCC2)CC1)N1C(=O)[C@@H](N2C(=O)OC[C@@H]2c2ccccc2)[C@H]1/C=C/c1ccccc1
50 | O=C(NCc1cccc(C(F)(F)F)c1)[C@@H](CC(=O)N1CCC(N2CCCCC2)CC1)N1C(=O)[C@@H](N2C(=O)OC[C@@H]2c2ccccc2)[C@H]1/C=C/c1ccccc1

Test system: not listed separately
Assay: Tmax in Sprague-Dawley rat plasma at 20 mg/kg, po
Format: ADME, organism-based
Design: dose 20 mg/kg, route oral
Conditions: not given
Outline: as §1

Tmax [h] | SMILES
4 | C[C@@H](NC(=O)[C@@H](CC(=O)N1CCC(N2CCCCC2)CC1)N1C(=O)[C@@H](N2C(=O)OC[C@@H]2c2ccccc2)[C@H]1/C=C/c1ccccc1)c1ccccc1
4 | CN(Cc1cccc(C(F)(F)F)c1)C(=O)[C@@H](CC(=O)N1CCC(N2CCCCC2)CC1)N1C(=O)[C@@H](N2C(=O)OC[C@@H]2c2ccccc2)[C@H]1/C=C/c1ccccc1

Test system: not listed separately
Assay: Half life in Sprague-Dawley rat plasma at 20 mg/kg, po
Format: ADME, organism-based
Design: dose 20 mg/kg, route oral
Conditions: not given
Outline: as §1

half-life [h] | SMILES
2.5 | C[C@@H](NC(=O)[C@@H](CC(=O)N1CCC(N2CCCCC2)CC1)N1C(=O)[C@@H](N2C(=O)OC[C@@H]2c2ccccc2)[C@H]1/C=C/c1ccccc1)c1ccccc1
4 | CN(Cc1cccc(C(F)(F)F)c1)C(=O)[C@@H](CC(=O)N1CCC(N2CCCCC2)CC1)N1C(=O)[C@@H](N2C(=O)OC[C@@H]2c2ccccc2)[C@H]1/C=C/c1ccccc1

Test system: not listed separately
Assay: Cmax in Sprague-Dawley rat brain at 20 mg/kg, po
Format: ADME, organism-based
Design: dose 20 mg/kg, route oral
Conditions: not given
Outline: as §1

Cmax [ng/mL] | SMILES
20 | C[C@@H](NC(=O)[C@@H](CC(=O)N1CCC(N2CCCCC2)CC1)N1C(=O)[C@@H](N2C(=O)OC[C@@H]2c2ccccc2)[C@H]1/C=C/c1ccccc1)c1ccccc1
48 | CN(Cc1cccc(C(F)(F)F)c1)C(=O)[C@@H](CC(=O)N1CCC(N2CCCCC2)CC1)N1C(=O)[C@@H](N2C(=O)OC[C@@H]2c2ccccc2)[C@H]1/C=C/c1ccccc1

Test system: not listed separately
Assay: Half life in Sprague-Dawley rat brain at 20 mg/kg, po
Format: ADME, organism-based
Design: dose 20 mg/kg, route oral
Conditions: not given
Outline: as §1

half-life [h] | SMILES
6 | C[C@@H](NC(=O)[C@@H](CC(=O)N1CCC(N2CCCCC2)CC1)N1C(=O)[C@@H](N2C(=O)OC[C@@H]2c2ccccc2)[C@H]1/C=C/c1ccccc1)c1ccccc1
6 | CN(Cc1cccc(C(F)(F)F)c1)C(=O)[C@@H](CC(=O)N1CCC(N2CCCCC2)CC1)N1C(=O)[C@@H](N2C(=O)OC[C@@H]2c2ccccc2)[C@H]1/C=C/c1ccccc1
